From ChEMBL document CHEMBL5303300, “EUbOPEN Chemogenomics Library - Multiplex” (2023)
Values joined by “and” are separate entries in the source; they are usually repeats but may differ in a detail not shown here. Identical values can stand only once.

Experiments:
Fibroblast = assay: Multiplex assay against human fibroblast; format: toxicity, cell-based; settings: number of replicates 2
Method in brief: (§1)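 Live cells were stained at seeding with Hoechst33342, BioTracker Green Microtubule Cytoskeleton Dye, MitoTracker Red and Annexin V Alexa Fluor 680, then imaged on a CQ1 microscope at 37°C and 5% CO2 after compound addition. CellPathfinder machine-learning gating split cells into Hoechst high-intensity objects or normal cells. Normal cells were split into healthy, pyknosed or fragmented nuclei, and pyknosed cells into mitotic or apoptotic. Tubulin, mitochondrial-mass and membrane-permeability phenotypes are per cents of healthy-nucleus cells.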

HEK-293T = assay: Multiplex assay against HEK293T; format: toxicity, cell-based; settings: human, number of replicates 2; method in brief: as §1
[1] = 12 h, 1 µM, compound concentration 1 uM
[2] = 12 h, 10 µM, compound concentration 10 uM
[3] = 24 h, 1 µM, compound concentration 1 uM
[4] = 24 h, 10 µM, compound concentration 10 uM
[5] = 48 h, 1 µM, compound concentration 1 uM
[6] = 48 h, 10 µM, compound concentration 10 uM

Q: Which results are given for CC1=C(C)C(=O)C(C(C)(C)CC(=O)N(CCCCSC[C@H]2O[C@@H](n3cnc4c(N)ncnc43)[C@H](O)[C@@H]2O)Cc2cccc(-c3ccc(Cl)cc3)c2)=C(C)C1=O?
A: Population Apoptotic (%) (Fibroblast; [1]): 43% and 35%; Population Fragmented Nuclei (%) (Fibroblast; [1]): 13% and 7%; Population Healthy Nuclei (%) (Fibroblast; [1]): 72% and 77%; Population Hoechst High Intensity Objects (%) (Fibroblast; [1]): 0%; Population Membrane Permeable-Phenotype (%) (Fibroblast; [1]): 1% and 6%; Population Mitochondria Different-Phenotype (%) (Fibroblast; [1]): 0% and 1%; Population Mitotic Cells (%) (Fibroblast; [1]): 56% and 64%; Population Normal (%) (Fibroblast; [1]): 100%; Population Pyknosed Nuclei (%) (Fibroblast; [1]): 14%; Population Tubulin-Different-Phenotype (%) (Fibroblast; [1]): 34% and 18%; Total Cell Count (Fibroblast; [1]): 228 and 306; Population Apoptotic (%) (Fibroblast; [2]): 36% and 30%; Population Fragmented Nuclei (%) (Fibroblast; [2]): 11% and 17%; Population Healthy Nuclei (%) (Fibroblast; [2]): 76% and 62%; Population Hoechst High Intensity Objects (%) (Fibroblast; [2]): 0% and 1%; Population Membrane Permeable-Phenotype (%) (Fibroblast; [2]): 18% and 15%; Population Mitochondria Different-Phenotype (%) (Fibroblast; [2]): 4% and 3%; Population Mitotic Cells (%) (Fibroblast; [2]): 63% and 69%; Population Normal (%) (Fibroblast; [2]): 100% and 99%; Population Pyknosed Nuclei (%) (Fibroblast; [2]): 11% and 19%; Population Tubulin-Different-Phenotype (%) (Fibroblast; [2]): 73% and 74%; Total Cell Count (Fibroblast; [2]): 186 and 201; Population Apoptotic (%) (Fibroblast; [3]): 57% and 51%; Population Fragmented Nuclei (%) (Fibroblast; [3]): 8% and 9%; Population Healthy Nuclei (%) (Fibroblast; [3]): 85% and 79%; Population Hoechst High Intensity Objects (%) (Fibroblast; [3]): 0%; Population Membrane Permeable-Phenotype (%) (Fibroblast; [3]): 5% and 2%; Population Mitochondria Different-Phenotype (%) (Fibroblast; [3]): 2% and 1%; Population Mitotic Cells (%) (Fibroblast; [3]): 42% and 48%; Population Normal (%) (Fibroblast; [3]): 99% and 100%; Population Pyknosed Nuclei (%) (Fibroblast; [3]): 5% and 11%; Population Tubulin-Different-Phenotype (%) (Fibroblast; [3]): 24% and 12%; Total Cell Count (Fibroblast; [3]): 235 and 305; Population Apoptotic (%) (Fibroblast; [4]): 46% and 45%; Population Fragmented Nuclei (%) (Fibroblast; [4]): 13% and 14%; Population Healthy Nuclei (%) (Fibroblast; [4]): 78% and 68%; Population Hoechst High Intensity Objects (%) (Fibroblast; [4]): 0%; Population Membrane Permeable-Phenotype (%) (Fibroblast; [4]): 4% and 8%; Population Mitochondria Different-Phenotype (%) (Fibroblast; [4]): 13% and 17%; Population Mitotic Cells (%) (Fibroblast; [4]): 53% and 54%; Population Normal (%) (Fibroblast; [4]): 100% and 99%; Population Pyknosed Nuclei (%) (Fibroblast; [4]): 8% and 17%; Population Tubulin-Different-Phenotype (%) (Fibroblast; [4]): 78% and 83%; Total Cell Count (Fibroblast; [4]): 182 and 183; Population Apoptotic (%) (Fibroblast; [5]): 50%; Population Fragmented Nuclei (%) (Fibroblast; [5]): 12% and 13%; Population Healthy Nuclei (%) (Fibroblast; [5]): 83% and 81%; Population Hoechst High Intensity Objects (%) (Fibroblast; [5]): 0%; Population Membrane Permeable-Phenotype (%) (Fibroblast; [5]): 3% and 1%; Population Mitochondria Different-Phenotype (%) (Fibroblast; [5]): 0%; Population Mitotic Cells (%) (Fibroblast; [5]): 50%; Population Normal (%) (Fibroblast; [5]): 99%; Population Pyknosed Nuclei (%) (Fibroblast; [5]): 3% and 5%; Population Tubulin-Different-Phenotype (%) (Fibroblast; [5]): 13% and 5%; Total Cell Count (Fibroblast; [5]): 257 and 316; Population Apoptotic (%) (Fibroblast; [6]): 71% and 65%; Population Fragmented Nuclei (%) (Fibroblast; [6]): 18% and 20%; Population Healthy Nuclei (%) (Fibroblast; [6]): 74% and 69%; Population Hoechst High Intensity Objects (%) (Fibroblast; [6]): 0%; Population Membrane Permeable-Phenotype (%) (Fibroblast; [6]): 0% and 5%; Population Mitochondria Different-Phenotype (%) (Fibroblast; [6]): 6% and 13%; Population Mitotic Cells (%) (Fibroblast; [6]): 28% and 35%; Population Normal (%) (Fibroblast; [6]): 100%; Population Pyknosed Nuclei (%) (Fibroblast; [6]): 7% and 10%; Population Tubulin-Different-Phenotype (%) (Fibroblast; [6]): 76% and 69%; Total Cell Count (Fibroblast; [6]): 197; Population Apoptotic (%) (HEK-293T; [1]): 40% and 44%; Population Fragmented Nuclei (%) (HEK-293T; [1]): 4%; Population Healthy Nuclei (%) (HEK-293T; [1]): 89% and 86%; Population Hoechst High Intensity Objects (%) (HEK-293T; [1]): 6% and 7%; Population Membrane Permeable-Phenotype (%) (HEK-293T; [1]): 4% and 3%; Population Mitochondria Different-Phenotype (%) (HEK-293T; [1]): 10% and 11%; Population Mitotic Cells (%) (HEK-293T; [1]): 59% and 55%; Population Normal (%) (HEK-293T; [1]): 93% and 92%; Population Pyknosed Nuclei (%) (HEK-293T; [1]): 6% and 8%; Population Tubulin-Different-Phenotype (%) (HEK-293T; [1]): 71% and 70%; Total Cell Count (HEK-293T; [1]): 874 and 797; Population Apoptotic (%) (HEK-293T; [2]): 52% and 54%; Population Fragmented Nuclei (%) (HEK-293T; [2]): 2%; Population Healthy Nuclei (%) (HEK-293T; [2]): 82% and 81%; Population Hoechst High Intensity Objects (%) (HEK-293T; [2]): 7%; Population Membrane Permeable-Phenotype (%) (HEK-293T; [2]): 10% and 3%; Population Mitochondria Different-Phenotype (%) (HEK-293T; [2]): 48% and 51%; Population Mitotic Cells (%) (HEK-293T; [2]): 47% and 45%; Population Normal (%) (HEK-293T; [2]): 92%; Population Pyknosed Nuclei (%) (HEK-293T; [2]): 14% and 15%; Population Tubulin-Different-Phenotype (%) (HEK-293T; [2]): 88% and 92%; Total Cell Count (HEK-293T; [2]): 506 and 434; Population Apoptotic (%) (HEK-293T; [3]): 21% and 25%; Population Fragmented Nuclei (%) (HEK-293T; [3]): 8% and 6%; Population Healthy Nuclei (%) (HEK-293T; [3]): 87%; Population Hoechst High Intensity Objects (%) (HEK-293T; [3]): 8%; Population Membrane Permeable-Phenotype (%) (HEK-293T; [3]): 6% and 3%; Population Mitochondria Different-Phenotype (%) (HEK-293T; [3]): 2% and 5%
